Screening results as filed in PubChem BioAssay.
Hits are enriched below; roughly 0.62% of the tested compounds scored in any of these assays.
TNAP inh hi DEA = blocks human TNAP under high phosphate acceptor concentration. 200,000 compounds, 0.03% hits. P05186. purified TNAP, CDP-star luminescence, 1 M DEA. AID 1135. inhibition, % at 20 µM;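 active means over 50% inhibition of tissue-nonspecific alkaline phosphatase at 20 µM in the single-dose screen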
PMI act = phosphomannose isomerase (human) activation | 190,000 compounds, 0.005% hits | P34949 | purified human PMI, coupled resazurin fluorescence, 20 min; stronger effect = higher value; 1 = vehicle control, 0 substrate-free wells | AID 1214 | activation factor at 20 µM;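 active means activation factor of 2 or more at 20 µM, relative to plate controls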
Target sequence (P34949 whole entry, looked up): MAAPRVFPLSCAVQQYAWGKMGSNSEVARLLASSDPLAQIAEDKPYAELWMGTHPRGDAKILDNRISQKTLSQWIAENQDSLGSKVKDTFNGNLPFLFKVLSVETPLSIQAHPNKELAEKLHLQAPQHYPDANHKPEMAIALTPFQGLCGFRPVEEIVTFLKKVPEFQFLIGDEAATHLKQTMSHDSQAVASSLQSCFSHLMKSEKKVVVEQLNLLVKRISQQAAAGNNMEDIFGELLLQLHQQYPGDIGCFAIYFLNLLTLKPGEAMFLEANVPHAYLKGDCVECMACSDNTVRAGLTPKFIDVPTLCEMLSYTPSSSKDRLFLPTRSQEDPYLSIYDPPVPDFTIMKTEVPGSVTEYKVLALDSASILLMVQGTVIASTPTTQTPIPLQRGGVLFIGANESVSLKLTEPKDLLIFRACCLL
TNAP inh noacc = inhibitors of human TNAP without phosphate acceptor. purified TNAP, CDP-star luminescence, 30 min. inhibition, % at 20 µM. 200,000 compounds, 0.26% hits. P05186. AID 1012;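 active means tissue-nonspecific alkaline phosphatase inhibition above about 50% at 20 µM in the single-dose screen, limit read from the data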
TNAP act hi DEA = TNAP (human) activation, high acceptor; P05186; purified TNAP, CDP-star luminescence, 1 M DEA, 30 min; stronger effect = higher value; 0 = EDTA background, 1 = DMSO-only activity; 200,000 tested, under 10 active; activation factor at 20 µM;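 active means activation factor at least 2 at 20 µM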
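system = human TNAP | amount = enzyme diluted 1/800 final | reagent = 100 µM CDP-star substrate | signal = luminescent substrate turnover signal | dosing = one dose, 20 µM | benchmarks = EDTA negative control, DMSO positive control | measure = activation factor | timing = 30 min reaction, room temperature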
PMI act satM6P = activators of human phosphomannose isomerase at near-saturating mannose 6-phosphate. 190,000 compounds, 0.34% hits. activation factor at 20 µM. coupled PMI enzyme assay, resazurin fluorescence, 20 min; stronger effect = higher value; 1 = untreated enzyme, 0 = substrate-free blank. P34949;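 active means activation factor of 2 or more at 20 µM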
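Test system: human phosphomannose isomerase with PGI, G6PDH, diaphorase coupling enzymes; amount: 15 ng/mL PMI; incubation: enzyme reaction with compound 20 min at room temperature; technique: resorufin fluorescence (Ex 544/Em 590 nm) from resazurin via diaphorase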
Of the large screens only hits and unclear results are named; the others gave an inactive call.

CC(=O)c1ccc(NC(=S)NC(C)c2ccc(Cl)cc2Cl)cc1 (configuration not stated)	none
CC(C)CCNC(=O)C(C)N(C(=O)c1snc(C(N)=O)c1N)c1cnc2ccccc2c1 (configuration not stated)	TNAP inh noacc 62
COc1ccc(-n2c3c(cc(C(=O)N4CCN(CCO)CC4)c2=O)C(=O)CC(C)(C)C3)cc1	none
O=C1NC2(CCC3(CC2)OCCO3)NN1c1ccc(Cl)cc1	PMI act satM6P 2.7
C/C(CC(=O)Nc1ccccc1Br)=N\NC(=O)C(=O)N1CCCC1	TNAP inh noacc 66
COC(=O)NC1(C(F)(F)F)C(=O)Nc2c1c(=O)n(C)c(=O)n2C (configuration not stated)	none
CCc1[nH]c(=S)c(C#N)c2c1CCCC2	PMI act satM6P 2.2
O=S(NCc1ccco1)C12CC3CC(CC(C3)C1)C2 (configuration not stated)	PMI act satM6P 2
CCc1ccc(C(=O)CSc2n[nH]c(-c3ccncc3)n2)cc1	none
CC(C(=O)NCC1CCCO1)N(C(=O)c1snc(C(N)=O)c1N)c1ccccc1 (configuration not stated)	none
Cc1noc(NS(=O)(=O)c2ccc(NC(=O)CSc3nc4ccccc4[nH]3)cc2)c1C	none
COc1cc(C2C(C#N)=C(N)Oc3n[nH]c(-c4cccs4)c32)cc(OC)c1O (configuration not stated)	TNAP inh noacc 54
NC(=S)N/N=C/c1ccc(-c2cc(Cl)c(Cl)cc2Cl)o1	PMI act satM6P 2
O=C(CN1CCN(S(=O)(=O)c2ccccc2)CC1)Nc1ccccc1C(=O)c1ccccc1	none
C/C(=N\Nc1cccc(C(=O)O)c1)c1ccc(Cl)s1	PMI act satM6P 2.6
CC(C)C(=O)N1CCc2cc(-c3csc(N)n3)ccc21	PMI act satM6P 2.1
O=C(O)c1ccccc1NN=C1CCCCC1	PMI act satM6P 2.5
O=P(O)(O)c1ccccc1OCCOCCOc1ccccc1P(=O)(O)O	TNAP inh noacc 72
COc1cc(OC)c2c(O)c3c(c(-c4c5c(c(O)c6c(OC)cc(OC)cc46)CO[C@@H](C)[C@H]5O)c2c1)[C@H](O)[C@H](C)OC3	none
NNC(=O)c1sc2cc(C(F)(F)F)cnc2c1-c1cccnc1	none
COc1cc(/C=C2\SC(c3ccccc3)=NC2=O)cc(Cl)c1O	TNAP inh noacc 52
CCN1/C(=C/C(C)=C/c2sc3ccccc3[n+]2CC)Sc2ccccc21	TNAP inh noacc 59.3
O=C(CSc1n[nH]c(-c2ccccc2)n1)Nc1ccc(Br)cn1	TNAP inh noacc 57.4
Cc1ccc2c(c1)/C(=C/c1ccco1)C(=O)N2	none
O=C(N/N=C\c1cccc([N+](=O)[O-])c1O)C1COc2ccccc2O1 (configuration not stated)	TNAP inh noacc 53.2
O=C(N/N=C/c1cccc([N+](=O)[O-])c1)C1COc2ccccc2O1 (configuration not stated)	none
C/C(=N/NC(=O)c1cc(-c2ccc(Br)s2)[nH]n1)c1ccco1	none
CCOc1ccc(S(=O)(=O)Nc2ccc(O)c(Sc3ncn[nH]3)c2)cc1	TNAP inh noacc 77.4
C/C(=N/Nc1ccc(C)cc1)C1(C)N(O)C(C)(C)C(c2ccco2)=[N+]1[O-] (configuration not stated)	PMI act satM6P 2.7
Cn1c(=O)[nH]c(=O)c2c1nc(Br)n2C/C=N/Nc1ccccc1	PMI act 2, PMI act satM6P 3
Cc1ccc(S(=O)(=O)Nc2ccc(O)c(Sc3ncn[nH]3)c2)cc1	TNAP inh noacc 74.1
NS(=O)(=O)c1cccnc1Nc1c(Cl)cccc1Cl	TNAP inh hi DEA 52.0, TNAP inh noacc 58.2
CSc1nncc(/C(C)=N\Nc2ccccc2)n1	none
CCCCCCCCCOC(=O)C[n+]1csc(CCO)c1C	TNAP inh noacc 61.2
CC/C(=N/Nc1ccccc1C)c1cnnc(SC)n1	PMI act satM6P 2.3
Cc1cc(SCC(=O)c2ccc(O)c(O)c2)nc2ccccc12	TNAP inh noacc 72.2
Cc1ccc(COn2c(-c3ccc(Cl)cc3)nc3ccc([N+](=O)[O-])cc32)cc1	none
COC(=O)CCCC(=O)NC(C)c1cnn(-c2ccccc2C)c1C (configuration not stated)	none
N#C/C(=C\c1ccc(/C=C(/C#N)c2nn(CCO)c(N)c2C#N)cc1)c1nn(CCO)c(N)c1C#N	none
CCOC(=O)CC(NC(=O)Cc1ccc(F)cc1)c1ccccc1Cl (configuration not stated)	none
O=C(O)c1ccccc1Nc1ccccc1C(=O)O	none
Cc1ccc(-n2ncc3c2ncn2c(-c4ccncc4)nnc32)cc1	TNAP inh noacc 53.9
C=CCn1c(Br)nc2c1c(=O)[nH]c(=O)n2C	none
COC(=O)c1cc(-c2cccs2)[nH]n1	TNAP inh noacc 96
CC(C)(C)n1nc2c(c1NC(=O)c1cc3ccccc3o1)CS(=O)(=O)C2	TNAP inh noacc 50.7
COc1cc(CCN2C(=O)N[C@@H](c3cccc(C(F)(F)F)c3)C(C(C)=O)=C2C)cc(OC)c1OC	PMI act satM6P 2
CC1(C)C(=O)Nc2ccccc2N1C(=O)COc1cccnc1[N+](=O)[O-]	none
Cc1ccc(N(CC(=O)Nc2ccccc2-c2ccccc2)S(=O)(=O)c2ccccc2)c(C)c1	none
CCN(C(C)=O)c1ccc(Oc2nc(OC)cc(OC)n2)cc1	none
CCOC(=O)C1(C)/C(=N/Nc2ccccc2OC)C(=O)C(=O)N1c1ccccc1 (configuration not stated)	none
O=C(N/N=C/c1ccco1)c1cc(-c2cccs2)[nH]n1	TNAP inh noacc 87
Cc1cc(C(=O)CSc2n[nH]c(-c3ccccc3F)n2)c(C)n1Cc1cccs1	TNAP inh noacc 91
Cc1ccc(NNS(=O)(=O)c2ccc(C)cc2)cc1	PMI act satM6P 2
Nc1n[nH]c(-c2ccccc2)n1	none
CCOCCCNC(=S)N1CCCN(c2nc3cc(C)ccc3cc2C#N)CC1	PMI act satM6P 2.3
CCOC(=O)C1(CCc2ccccc2)CCN(C(=O)Cc2nonc2C)CC1	none
CC1CCCC/C1=N\NC(=S)Nc1cccnc1 (configuration not stated)	none
Cc1ccc(C)c(N/N=C2\CCCNC2=O)c1	PMI act satM6P 2.5
CC(/C=N/NC(=O)c1sc(N)nc1C)=C\c1ccccc1	none
C/C(=N\NC(=O)c1ccccc1O)C1C(=O)c2ccccc2C1=O	TNAP inh noacc 59.8
Cc1cnc(CNC(=O)c2ccc(OC3CCN(C(=O)C4CC4)CC3)cc2)cn1	none
Cc1c(CCOC(=O)c2ccc([N+](=O)[O-])cc2)sc[n+]1CC(=O)c1ccccc1	none
O=C(Nc1ccccc1N1CCCC1)c1ccc(Br)o1	PMI act satM6P 2.1
S=c1cnc2ccccc2[nH]1	PMI act satM6P 2.1
CCOC(=O)c1c(C)[nH]c(-c2csc(N)n2)c1C	PMI act satM6P 2
Cc1ccc(S(=O)(=O)N/N=C\c2cc([N+](=O)[O-])ccc2Cl)cc1	PMI act satM6P 2
O=C(OCc1nc2ccc(Cl)cc2n1CCO)c1ccc(O)cc1	none
